This assay relates to E. coli EV36 K1 capsule, T7 phage lysis, OD600. Kind of assay: T7 phage lysis sensitisation by capsule loss, dose response, selectivity assay for bacterial capsule biogenesis inhibitor project, EV36 K1:K-12 hybrid, OD600, set 3 (AID 504676). In a few lines: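 Assay system: E. coli EV36 K1/K-12 hybrid bacteria; Medium: LB growth medium; Reagent: T7 bacteriophage infection; Incubation: 1.5 h pre-phage plus 3 h post-infection, 37 °C; Measured by: absorbance at 600 nm before infection and 3 h post-infection; Replicates: quadruplicate wells for each concentration.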

The term IC50 denotes the point on the concentration scale where inhibition reaches its midpoint. In the case of `COc1ccc2nc(NC(=O)c3cccs3)sc2c1`, the IC50 was 5.9 µM.
With `COc1ccc2nc(NC(=O)c3ccco3)sc2c1`, the IC50 was 22.9 µM.

For the origin of these results see PubChem BioAssay AID504676 (Southern Research Specialized Biocontainment Screening …, 2011).
